The solubility (kinetic) is solubility judged after dilution from a stock solution rather than from solid. As a reminder, the pIC50 is the IC50 on a negative log10 scale, so that one unit is a factor of ten. The ED50 is the dose at which the effect has come halfway, by size or by number of responders.

pIC50: −log10 of the molar value. The source made the active and inactive calls. No cut-off for these calls is given here.

Data set [1] concerns Mus musculus. Briefly: Ex vivo inhibition of MAO-B in C57Bl mouse brain at 3 mg/kg, po or 3 mg/kg, ip after 1 hr by radioenzymatic assay. Format: functional, organism-based. The gist of the method: (§1)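 C57Bl mice (n = 6 per group) dosed orally or intraperitoneally at 3 mg/kg and killed 1 h later. Brains homogenized in 0.1 M phosphate pH 7.40. MAO-A ([14C]5-HT) and MAO-B ([14C]PEA) activities measured by radioenzymatic assay. Mean ± SEM, ANOVA with Dunnett's test.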

Data set [2] in a line: Permeability across PAMPA membrane assessed as permeability coefficient at 2.5 mM by HDM-PAMPA assay. Format: ADME. As to conditions: 2500 µM. The essentials: (§2)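 Hexadecane artificial membrane (0.75 μL per well, applied as 5% v/v in hexane, hexane evaporated) on polycarbonate filters; donor and acceptor in 0.1 M phosphate buffer pH 6.8 with 5% DMSO (iso-pH); 5 h at room temperature, shaking at 75 rpm; quadruplicate. Donor and acceptor concentrations read by UV at λmax. Retention, CA(t)/CD(0) and Pe calculated by the stated equations, τLAG neglected; membrane integrity checked by electrical resistance.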
Background: PAMPA measures passive passage across an artificial lipid membrane.

Data set [3] in a line: Aqueous solubility at pH 7.4 by turbidimetric method. Format: physicochemical. As to conditions: aqueous solution. The gist of the method:
(§3)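 DMSO stock of compound added in 2 μL portions, about 10 additions, to 50 mM Tris-HCl pH 7.4 or 50 mM acetate pH 3.0 at room temperature, final DMSO below 5%. Precipitation read as light-scattering absorbance rise at 600-820 nm. Solubility limit taken from a bilinear fit of absorbance against DMSO volume. Three independent assays, mean ± SEM.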

In the next data set the test system is SH-SY5Y. Briefly: Cytotoxicity against human SH-SY5Y cells after 24 hrs by MTS assay. Type of data set: functional, cell-based. The gist of the method: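 Human neuroblastoma SH-SY5Y cells kept in DMEM with 10% heat-inactivated FBS. Seeded at 6.25 × 10^4/cm2 and grown 72 h to subconfluence. Switched to serum-free neurobasal medium 30 min before compound, then 24 h at 37 °C with 1, 3, 10, 30 or 100 μM compound. Viability read by colorimetric MTS assay.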
(Formazan colour is commonly taken as a measure of viable cells.)

For data set [4], the system named is Mus musculus. Briefly: Ex vivo inhibition of MAO-B in C57Bl mouse brain at 0.5 mg/kg, po after 1 hr by radioenzymatic assay. Format: functional. Details: scale not given: the % may be the effect or the level left. The essentials:
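C57Bl mice (n = 6 per group) given 0.5 mg/kg orally and killed at 0.5, 1, 2, 4, 8 or 16 h. Brain homogenates in 0.1 M phosphate pH 7.40 assayed radioenzymatically for MAO-B with [14C]PEA. Mean ± SEM, ANOVA with Dunnett's test.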

Another data set addresses Cytochrome P450 2C19 (Homo sapiens, UniProt P33261). Kind of data set: Inhibition of human recombinant CYP2C19. Type of data set: ADME. The gist of the method: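 Human recombinant CYP supersomes incubated at 37 °C with compound in NADPH-regenerating buffer, with fluorogenic substrates: 3-cyano-7-ethoxycoumarin for CYP2C19, […] for CYP3A4. Fluorescence read on a plate reader. Known isoform inhibitors run as positive controls in every assay.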

The species named for data set [5] is Mus musculus. Briefly: Ex vivo inhibition of MAO-B in C57Bl mouse brain after 1 hr by radioenzymatic assay. Format: functional.
The target in another data set is Cytochrome P450 2D6 (Homo sapiens, UniProt P10635). Kind of data set: Inhibition of human recombinant CYP2D6. Format: ADME. The gist of the method: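 Human recombinant CYP isoenzymes (supersomes) were incubated at 37 C with the test compound in incubation/NADPH-regenerating buffer plus a fluorogenic substrate. The substrate was 3-[2-(N,N-diethyl-N-methylammonium)ethyl]-7-methoxy-4-methylcoumarin for CYP2D6 and 7-methoxy-4-phenylcoumarin for CYP2E1. Fluorescent product was read at isoform-appropriate wavelengths, with a literature inhibitor as positive control. IC50 came from nonlinear regression of at least seven concentrations, each in duplicate.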

Data set [6] in a line: Aqueous solubility at pH 3.0 by turbidimetric method. Type of data set: physicochemical. As to conditions: aqueous solution. The gist of the method: as §3
Data set [7] addresses T1, Amine oxidase [flavin-containing] B (Rattus norvegicus, UniProt P19643).
T1 sequence (P19643 whole entry): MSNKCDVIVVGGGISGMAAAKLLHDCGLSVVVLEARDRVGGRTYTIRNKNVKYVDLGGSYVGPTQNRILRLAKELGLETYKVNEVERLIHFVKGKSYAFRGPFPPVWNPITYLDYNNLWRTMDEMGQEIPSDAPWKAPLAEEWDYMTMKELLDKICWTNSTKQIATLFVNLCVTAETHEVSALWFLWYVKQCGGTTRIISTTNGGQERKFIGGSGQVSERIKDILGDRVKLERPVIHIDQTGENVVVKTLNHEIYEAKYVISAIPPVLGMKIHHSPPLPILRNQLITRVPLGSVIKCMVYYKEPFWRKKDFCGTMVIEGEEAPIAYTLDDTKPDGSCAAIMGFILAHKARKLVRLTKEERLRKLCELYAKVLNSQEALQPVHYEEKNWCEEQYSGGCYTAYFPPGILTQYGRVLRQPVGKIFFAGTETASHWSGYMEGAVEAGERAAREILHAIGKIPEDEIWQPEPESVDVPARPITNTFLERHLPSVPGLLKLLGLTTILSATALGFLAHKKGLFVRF
Briefly: Inhibition of MAO-B from Wistar rat brain by radioenzymatic assay. The essentials:
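Crude mitochondrial fraction from male Wistar rat brain (150-175 g), 500 μg protein in 0.1 M phosphate pH 7.40. Preincubated 30 min at 37 °C with compound. Substrate then added: [14C]5-HT 5 μM for 30 min (MAO-A) or [14C]PEA 0.5 μM for 10 min (MAO-B), 37 °C. Stopped with acid, deaminated metabolites extracted into ether or toluene, counted by scintillation.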

The test system of data set [8] is Mus musculus. Kind of data set: Ex vivo inhibition of MAO-A in C57Bl mouse brain at 3 mg/kg, po or 3 mg/kg, ip after 1 hr by radioenzymatic assay. Type of data set: functional, organism-based. The gist of the method: as §1
Data set [9] is described as follows: Permeability across PAMPA membrane assessed as amount of drug reaching acceptor compartment at 2.5 mM by HDM-PAMPA assay. Format: ADME. The conditions noted are these: 2500 µM. The gist of the method:
as §2

Chain of Cytochrome P450 2D6 (P10635 whole entry, canonical isoform): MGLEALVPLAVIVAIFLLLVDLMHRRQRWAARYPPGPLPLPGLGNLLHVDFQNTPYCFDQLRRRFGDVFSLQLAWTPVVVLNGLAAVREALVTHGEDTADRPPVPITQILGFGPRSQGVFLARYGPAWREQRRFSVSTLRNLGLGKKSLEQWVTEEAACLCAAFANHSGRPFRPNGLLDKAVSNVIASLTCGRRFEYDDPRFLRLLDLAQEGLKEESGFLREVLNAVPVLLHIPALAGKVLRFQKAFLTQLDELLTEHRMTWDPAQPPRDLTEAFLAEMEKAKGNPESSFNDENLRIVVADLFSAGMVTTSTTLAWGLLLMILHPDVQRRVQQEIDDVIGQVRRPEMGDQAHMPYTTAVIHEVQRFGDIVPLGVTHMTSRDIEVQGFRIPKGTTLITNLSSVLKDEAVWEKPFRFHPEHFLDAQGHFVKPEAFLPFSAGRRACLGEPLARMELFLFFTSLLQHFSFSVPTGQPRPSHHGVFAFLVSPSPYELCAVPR
Chain of Cytochrome P450 2C19 (P33261 whole entry, canonical isoform): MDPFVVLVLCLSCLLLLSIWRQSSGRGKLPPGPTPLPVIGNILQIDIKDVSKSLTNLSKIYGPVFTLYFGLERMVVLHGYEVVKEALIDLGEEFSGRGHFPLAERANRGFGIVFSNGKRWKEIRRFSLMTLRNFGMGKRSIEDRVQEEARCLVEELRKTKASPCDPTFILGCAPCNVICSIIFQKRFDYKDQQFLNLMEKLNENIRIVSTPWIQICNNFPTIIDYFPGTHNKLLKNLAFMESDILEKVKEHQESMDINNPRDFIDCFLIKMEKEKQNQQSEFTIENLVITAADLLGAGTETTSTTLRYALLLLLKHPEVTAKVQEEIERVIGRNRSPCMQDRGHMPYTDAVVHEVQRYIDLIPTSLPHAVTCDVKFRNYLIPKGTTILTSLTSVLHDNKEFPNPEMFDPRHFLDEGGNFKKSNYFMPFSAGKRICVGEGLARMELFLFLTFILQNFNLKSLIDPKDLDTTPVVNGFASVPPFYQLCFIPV

Take `CNCc1cc(=O)oc2cc(OCc3cccc(Cl)c3)ccc12.CS(=O)(=O)O`: the result in the data set on Mus musculus [1] was Active. In [2], the “log Pe” value is recorded as -3.48 cm/s. The kinetic solubility came out at 52 µg/mL in data set [3] and 2820 µg/mL in [6]. The pIC50 is 4.53 with SH-SY5Y, below 5.30 at Cytochrome P450 2C19, below 5.30 on Cytochrome P450 2D6 and 7.89 in data set [7]. The Activity in the data set on Mus musculus [4] amounted to 86%. This compound gave an ED50 in the data set listed under Mus musculus [5] of 0.24 mg/kg. For the same compound, the result in the data set on Mus musculus [8] was inactive. Further, the permeability in [9] stood at 33.8%.

Source of the values: ChEMBL document CHEMBL1154599 (J Med Chem, 2009).
